Shown are actives, neighbours in structure and some others; about 2% of the full set was active somewhere.
Tb hexokinase = Trypanosoma brucei hexokinase 1 inhibitors, primary screen, biochemical, G6PDH-coupled NADH absorbance, MLSCN library; AID 1430, 2008; recombinant TbHK1, G6PDH-coupled NADH A340; 0.11% of 220,000 active; hexokinase 1 [Trypanosoma brucei]; inhibition, % at 10 µM;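 active = inhibition of 50% or more in the single-dose primary screen; inactive = inhibition below 50%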
RBBP9 inhibitor = human RBBP9 inhibitors, primary screen, biochemical, fluorescence polarization, FP-Rh probe, HTS; 0.2% of 220,000 active; inhibition, % at 7.94 µM; AID 1515, 2009; Serine hydrolase RBBP9 (Homo sapiens), O75884; recombinant RBBP9;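 active = inhibition above the campaign mean of all tested compounds plus 3 SD, cut at about 14% in these data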;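 also: plate controls were DMSO wells with RBBP9 for no effect and wells lacking RBBP9 protein for full effect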
Target sequence (O75884 whole entry, looked up): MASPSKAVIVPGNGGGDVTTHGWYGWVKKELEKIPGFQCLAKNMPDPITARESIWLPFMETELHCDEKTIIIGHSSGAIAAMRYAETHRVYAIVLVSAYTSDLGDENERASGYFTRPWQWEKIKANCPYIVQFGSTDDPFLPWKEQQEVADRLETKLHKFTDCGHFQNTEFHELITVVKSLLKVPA
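Test system: recombinant human RBBP9. Quantity: 2.5 µM RBBP9 dispensing solution, before mixing. Detection: FP readout at 525/598 nm. Reagent: Serine-hydrolase probe FP-Rh, 375 nM pre-mixing. Measure: % inhibition. Control set: DMSO-treated enzyme wells and wells lacking RBBP9. Buffer or medium: Tris-NaCl-Pluronic buffer, pH 8.0. Times: preincubation 30 min plus labeling 45 min at 25 °C.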
Lipid droplet = inhibitors of hepatocyte lipid droplet formation, primary screen, imaging, high-throughput imaging, BODIPY stain; AID 1656, 2009; inhibition, % at 6.5 µM; 0.4% of 240,000 active; AML12 mouse hepatocytes, oleate lipid droplets;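 active = lipid droplet intensity inhibited by at least 50%, with more than 500 cells counted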
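Material – AML12 mouse liver cells · Also added – oleate loading, 100 µM · Compound dosing – 6.5 µM single-point dosing · Times – overnight treatment with compound plus oleate · Measured by – fluorescence imaging, 20x objective, two fields per well · Read-out – percent inhibition of filter-corrected integrated lipid droplet intensity per well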
zVAD death inh = inhibitors of zVAD-triggered necroptosis, primary screen, L929 cells | viability rescue, % at 10 µM | 0.38% of 220,000 active | AID 1377, 2008 | L929 zVAD necroptosis rescue, ATP luminescence, 24 h; with zVAD 60 µM;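 active = activation, scaled between plate controls, above about 75%, limit read from the data; inactive = activation under that limit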;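 also: 0% = zVAD with DMSO and 100% = DMSO alone without zVAD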
TNF necrop inh = inhibitors of TNF-alpha triggered necroptosis, primary screen, cell-based, Jurkat FADD-/-, single concentration; Jurkat FADD-/- TNF necroptosis rescue, ATP luminescence, 24 h; 0 = TNF only, 100 = no-TNF cells; activation (protection from cell death), % at 10 µM; 0.068% of 220,000 active; AID 463075, 2010;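 active = activation, meaning protection from cell death, of at least 50% relative to plate controls; inactive = activation below 50%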;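 also: necroptosis triggered by 40 ng/mL TNF-alpha added together with compound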
PfM18AAP inh-1 = PfM18AAP inhibitors, malaria aminopeptidase, primary screen, biochemical, QFRET, recombinant enzyme; H-Glu-NHMec fluorogenic cleavage; inhibition, % at 7.35 µM; 1.2% of 290,000 active; AID 1822, 2009;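 active = inhibition above the campaign mean inhibition over all tested compounds plus 3 SD, cut at about 28% in these data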;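 also: 0% = plate median of test compound wells and 100% = 2 mM ZnCl2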
PfM18AAP inh-2 = PfM18AAP inhibitors, malaria aminopeptidase, confirmation, biochemical, QFRET, recombinant enzyme, triplicate; 28% of 2,400 active; H-Glu-NHMec fluorogenic cleavage; inhibition, % at 7.35 µM; shares compounds with PfM18AAP inh-1;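 active = mean inhibition over replicate wells above the hit cutoff set for the earlier primary screen, cut at about 29% in these data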;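 also: 0% = median of test compound wells and 100% = 2 mM ZnCl2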
CTSL1 counter = cathepsin L1 inhibitors, retest, confirmation, counter-screen for PFM18AAP inhibitor project, biochemical, QFRET, triplicate; shares compounds with PfM18AAP inh-1; 2,400 tested, under 10 active; AID 2178, 2009; purified cathepsin L1, Z-Leu-Arg-MCA fluorescence; inhibition, % at 5.96 µM;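 active = average inhibition across replicates above the hit cutoff set in the earlier primary screen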;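 also: 0% = median of test compound wells and 100% = Z-Phe-Ala-diazomethylketone 1 µM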
Target sequence (P07711 whole entry, looked up): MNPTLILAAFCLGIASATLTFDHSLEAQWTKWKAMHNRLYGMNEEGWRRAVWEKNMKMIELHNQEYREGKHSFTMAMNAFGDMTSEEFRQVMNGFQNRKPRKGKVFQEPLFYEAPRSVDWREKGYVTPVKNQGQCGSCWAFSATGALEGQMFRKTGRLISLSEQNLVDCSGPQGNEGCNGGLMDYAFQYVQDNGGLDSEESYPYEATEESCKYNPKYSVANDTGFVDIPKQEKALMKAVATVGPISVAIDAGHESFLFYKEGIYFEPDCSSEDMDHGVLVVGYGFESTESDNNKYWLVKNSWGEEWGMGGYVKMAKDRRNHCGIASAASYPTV
The depositor's hits bear a star; · = not tested or not shown.

SMILES | Tb hexokinase | RBBP9 inhibitor | Lipid droplet | zVAD death inh | TNF necrop inh | PfM18AAP inh-1 | PfM18AAP inh-2 | CTSL1 counter
CCn1c(COc2ccccc2)nnc1SCC(=O)Nc1ccc(N2CCOCC2)cc1 | · | · | 13 | · | · | 5 | · | ·
O=C(OCC1CCCN2CCCCC12)c1ccc2c(c1)OCO2 (stereo unspecified) | -8 | 3 | · | 0 | 0 | 35* | 10 | -8
COc1cccc(NC(=O)C(OC(=O)/C=C/c2ccc3c(c2)OCO3)c2ccccc2)c1 (stereo unspecified) | -18 | -31 | -15 | 0 | 2 | 32* | -38 | -7
CCOc1ccc(NC(=O)NNC(=O)c2ccc3ccccc3c2O)cc1 | · | · | -2 | · | · | 24 | · | ·
Nc1ccc(-c2nc3cc(N)ccc3n2CCO)cc1 | -17 | -2 | -14 | 0 | 0 | 2 | · | ·
COc1ccc(NC(=O)CSc2nc3[nH]ncc3c(=O)n2-c2ccccc2OC)cc1OC | 1 | -7 | 4 | · | 2 | 19 | · | ·
COc1ccc(C(=O)NC(=S)N2CCOCC2)cc1[N+](=O)[O-] | · | · | 2 | · | · | -6 | · | ·
O=C(CSc1nc2cc(S(=O)(=O)N3CCOCC3)ccc2o1)Nc1c(F)cccc1F | 3 | 3 | 4 | 2 | 0 | 32* | 3 | -1
Cc1ccc(-c2ccc(/C=N/c3ncn[nH]3)o2)cc1Cl | -13 | -8 | -10 | 0 | -1 | 37* | 43* | 2
Oc1c(C(c2ccccc2)N2CCCCC2)sc2ncnn12 (stereo unspecified) | 1 | 3 | 3 | 3 | 2 | 57* | -26 | -5
CCCS(=O)(=O)N1CCCC(C(=O)N2CCCCC2)C1 (stereo unspecified) | · | · | -1 | · | · | 7 | · | ·
CN(c1cccc(NC(=O)c2ccc(N(C)S(=O)(=O)c3ccccc3)cc2)c1)S(C)(=O)=O | -2 | -6 | -2 | 1 | -4 | -4 | · | ·
O=C(N/N=C/c1ccc(O)c(O)c1)c1cc(-c2ccccc2)nc2ccccc12 | · | · | -5 | · | · | 61* | 48* | -5
CCN1/C(=C2\C(=O)N(C)C(=S)N2C)C=Cc2ccccc21 | -7 | -7 | -8 | 0 | -6 | 13 | · | ·
NS(=O)(=O)c1ccc(Nc2nc(-c3ccc(O)cc3O)cs2)cc1 | -32 | -6 | 0 | 1 | -17 | 41* | 39* | 3
N#CCC(=O)N/N=C/c1ccc(Cl)cc1 | -4 | 0 | 6 | 0 | 1 | 26 | · | ·
CCOC(=O)C1CCCN(C(=S)Nc2ccc(OC)cc2)C1 (stereo unspecified) | 2 | -8 | 14 | 0 | 0 | -8 | · | ·
CCOC(=O)c1sc(N)c(C(=O)Nc2ccccc2)c1C | -16 | -9 | 19 | 20 | 0 | 40* | 5 | 1
CCOC(=O)c1c(NC(=O)C2CCCO2)sc(C(=O)OC(C)(C)C)c1C (stereo unspecified) | -6 | -11 | -3 | 0 | 0 | 35* | 7 | 4
COc1ccc(C2C(C(C)=O)=C(O)C(=O)N2c2nc3ccccc3s2)cc1OC (stereo unspecified) | -26 | -2 | 12 | 0 | 1 | 34* | -26 | 2
N#CC[C@H](Cc1ccccc1)N1CCN(CCc2ccccc2)CCC1=O | · | · | · | · | · | 33* | -54 | 3
CC(=O)Nc1ccc(S(=O)(=O)NC2=C(N3CCN(C)CC3)C(=O)c3ccccc3C2=O)cc1 | · | · | -23 | · | · | 20 | · | ·
Cc1cc(N(C)N)nc(NC(=O)NS(=O)(=O)c2ccccc2Cl)n1 | · | · | 1 | · | · | 57* | 50* | 0
CCNC(=S)NNc1nncc2ccccc12 | -14 | -5 | -1 | 0 | -1 | 36* | 11 | 2
COc1cc(CNn2cn[nH]c2=S)cc(Cl)c1OCc1ccccc1 | 4 | -2 | · | 1 | -6 | 5 | · | ·

Source: PubChem BioAssay (several laboratories)
